Source: PubChem (The Scripps Research Institute Molecular Screening Center)
Hits are enriched below; roughly 2.9% of the tested compounds scored in any of these assays.
OX1R antag-1: antagonists of human orexin 1 receptor; O43613; CHO/OX1R cells, Fluo-8 calcium fluorescence, orexin A; inhibition, % at 5 µM; hit rate 0.43% among 330,000; AID 434989;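 active means inhibition above its plate's threshold, mean inhibition of all tested compounds on the plate plus 3 SD, cut at about 37% in these data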
Target sequence (O43613 whole entry, looked up): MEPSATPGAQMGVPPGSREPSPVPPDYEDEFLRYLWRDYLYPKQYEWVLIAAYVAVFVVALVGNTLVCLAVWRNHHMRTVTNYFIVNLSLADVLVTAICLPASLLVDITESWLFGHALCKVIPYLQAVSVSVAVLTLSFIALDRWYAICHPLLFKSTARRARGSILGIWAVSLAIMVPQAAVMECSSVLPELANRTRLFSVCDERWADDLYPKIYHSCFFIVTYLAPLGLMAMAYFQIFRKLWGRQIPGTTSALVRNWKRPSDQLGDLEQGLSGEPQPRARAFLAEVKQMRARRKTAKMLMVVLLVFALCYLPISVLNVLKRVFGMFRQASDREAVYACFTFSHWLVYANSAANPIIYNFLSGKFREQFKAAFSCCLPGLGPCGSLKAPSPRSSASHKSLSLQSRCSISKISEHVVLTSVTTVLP
CHO-K1 Ca ag: M1 agonist counterscreen hit in parental CHO-K1 cells | AID 602248 | activation, % at 3 µM | hit rate 0.48% among 360,000 | Fluo-8 calcium fluorescence; scaled to maximal ATP response, vehicle zero; in the data active means activation above about 15%;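 further: untransfected CHO-K1 host cells lacking M1 receptor as counterscreen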
OX1R antag-2: blocks the human orexin 1 receptor. inhibition, % at 6.6 µM. AID 485270. OX1R-expressing cells, FRET antagonist read-out. O43613. hit rate 1.8% among 330,000; in the data active means inhibition mostly above about 38%, no sharp cut-off; inactive means mostly below about 40%
M1 PAM parental: M1 PAM counterscreen hit in parental CHO-K1 cells; hit rate 0.02% among 360,000; activation, % at 3 µM; ATP EC20, Fluo-8 calcium fluorescence; 0% at ATP EC20, 100% at ATP max; AID 602247;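 active means activation above the run cutoff, the mean activation of all test compounds plus 3 SD, cut at about 40% in these data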;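 further: peak over basal fluorescence ratio in a 140 s read after ATP addition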
CHO parental Ca: counter-screen: ATP calcium response change in parental CHO cells; parental CHO-K1, ATP-induced calcium, Fluo-8 fluorescence; inhibition, % at 5.6 µM; hit rate 0.63% among 330,000;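 active means inhibition above that plate's mean sample inhibition plus 3 SD, cut at about 26% in these data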
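Assay system – parental CHO cells · Reagent – ATP stimulus · Detection – intracellular calcium via Fluo-8 no-wash fluorescent dye · Evaluation – percent inhibition of ATP-evoked calcium rise, normalized to controls · Controls – ATP wells versus no-ATP DMSO wells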
CHO-K1 Ca antag: M1 antagonist counterscreen hit in parental CHO-K1 cells; hit rate 0.6% among 360,000; ATP-induced calcium, Fluo-8 fluorescence; inhibition, % at 3 µM;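 active means inhibition above a per-plate cutoff, the plate's mean sample inhibition plus 3 SD, cut at about 24% in these data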
Of the large screens only hits and unclear results are named; the others gave an inactive call.

Cc1ccc(NC(=O)c2ccc(CSc3nnc(C)s3)cc2)cc1	CHO parental Ca 40
CC(C)C(=O)Nc1nnc(CSCc2ccccc2F)s1	none
COc1ccc(-n2nnnc2CNC(=O)C(=O)c2c(C)[nH]c3ccccc23)cc1	none
COC(=O)c1c(NC(=O)c2ccco2)sc(C)c1C	OX1R antag-2 58.8
COc1ccccc1CNC(=O)C1CCC(CNc2c(N3CCC(C)CC3)c(=O)c2=O)CC1 (centres undefined)	none
Cc1ccc(S(=O)(=O)N(CC(=O)N/N=C/c2ccccc2C(=O)O)c2cc(Cl)cc(Cl)c2)cc1	none
COc1cccc(OCCn2cc(C(C)=O)c3ccccc32)c1	CHO parental Ca 32.1
Cc1ccc(S(=O)(=O)Nc2nc3ccccc3nc2NCC2CCCO2)cc1C (centres undefined)	none
O=C(Nc1ccc(N2CCOCC2)cc1N1CCOCC1)c1cccc([N+](=O)[O-])c1	none
Cc1nc(SCCc2nc3ccccc3[nH]2)c2oc3ccccc3c2n1	OX1R antag-2 59
Cc1cccc(CC(=O)N2CCCC2)c1	none
O=C(Nc1ccccc1)c1ccc2nc(-c3ccco3)c(-c3ccco3)nc2c1	OX1R antag-1 71, OX1R antag-2 102
CC(=O)c1c(C)[nH]c(C(=O)OCC(=O)Nc2cccc(S(=O)(=O)N3CCCC3)c2)c1C	OX1R antag-1 39.1
Oc1ccccc1Nc1nc(NCc2ccco2)c2ccccc2n1	none
COc1ccc(Nc2c3ccccc3nc3ccccc23)cc1	CHO-K1 Ca ag 16.4
COc1cc(OC)c(-c2c3cc(O)c(=O)cc-3oc3cc(O)c(O)cc23)cc1OC	OX1R antag-1 105, CHO-K1 Ca ag 258, CHO parental Ca 74, CHO-K1 Ca antag 68
COC(=O)C1=C(C)N(Cc2ccco2)C(=O)/C1=C\c1ccc([N+](=O)[O-])cc1	CHO-K1 Ca ag 17
CC1CCc2nc(/C(C#N)=C/c3ccncc3)sc2C1 (centres undefined)	none
Cc1cccc(-c2noc(CN(C(=O)/C=C/c3ccccc3Cl)C(C)C)n2)c1	none
FC(F)(F)c1cc(-c2cccs2)nc2nc(N3CCOCC3)sc12	none
Cn1cc2cccc([N+](=O)[O-])c2n1	OX1R antag-2 74
Cc1nc(SCc2nc3ccccc3[nH]2)c2oc3cc(Br)ccc3c2n1	OX1R antag-2 48
O=C(Cn1cnc2cc([N+](=O)[O-])ccc2c1=O)N(Cc1ccccc1)C1CCS(=O)(=O)C1 (centres undefined)	none
COc1ccc(CCNC(=O)CCC(=O)NC2CCCC(C)C2C)cc1OC (centres undefined)	CHO-K1 Ca antag 29
NC(=O)c1cccc(-c2cnc3c(Nc4cccc(OC(F)(F)C(F)F)c4)nccn23)c1	CHO-K1 Ca antag 30.7 (no result: OX1R antag-1, OX1R antag-2, CHO parental Ca)
CCn1c2ccccc2c2cc(CN3CCN(Cc4cc(OC)ccc4O)CC3)ccc21	OX1R antag-2 50
CCOC(=O)C1(Cc2ccccc2)CCN(Cc2cc(OC)c3c(c2)OCO3)CC1	none
Cc1c(C(=O)c2ccc([N+](=O)[O-])cc2)c(=O)n(C)c(=O)n1C	OX1R antag-2 74
COc1ccc(OCC(=O)Nc2c3c(nn2-c2ccccc2)CS(=O)(=O)C3)cc1	none
O=C(Nc1ccc2c(c1)OCO2)c1cc(C2CCCCN2C(=O)CCCc2ccccc2)on1 (centres undefined)	none (no result: OX1R antag-1, OX1R antag-2, CHO parental Ca)
O=C(CCn1ccnc1)Nc1cc(Cl)ccc1O	none
COc1ccc(C2/C=C\CN(C(=O)C3CC3)CC(=O)N2Cc2ccc(F)cc2)cc1 (centres undefined)	CHO-K1 Ca antag 25
CC(C)Cn1c(N)c(C(=O)COC(=O)CCc2nc3ccccc3s2)c(=O)n(C)c1=O	CHO-K1 Ca ag 15, CHO parental Ca 34
COC(=O)c1ccc(NC(=O)C2CCCN2C(=O)OCc2ccccc2)cc1 (centres undefined)	none
Cc1cc(C)n2nc(SCC(=O)N3CCCC(C)C3)nc2n1 (centres undefined)	none
CCCSC(=S)c1c(C)[nH]n(-c2ccccc2)c1=O	CHO-K1 Ca ag 16
CC1CCN(Cc2nnnn2CCCC(=O)NCCc2cnn(C)c2)CC1	none
O=C(COC(=O)c1cc(NS(=O)(=O)c2cccs2)ccc1O)Nc1ccccc1	OX1R antag-2 72.8
COc1ccc(OC)c2c1C(=O)c1ccccc1C2=O	OX1R antag-2 65.4 (no result: CHO-K1 Ca ag, M1 PAM parental, CHO-K1 Ca antag)
CCc1cccc(NC(=O)C2CCCN2S(=O)(=O)c2ccccc2C(F)(F)F)c1 (centres undefined)	none (no result: OX1R antag-1, OX1R antag-2, CHO parental Ca)
COc1ccc(Cl)cc1C(=O)N(Cc1nc(-c2cccc(C)c2)no1)C(C)C	CHO parental Ca 47
CC(OC(=O)c1ccc(F)c(S(=O)(=O)N2CCOCC2)c1)C(=O)NC1CCCC1 (centres undefined)	CHO-K1 Ca antag 27 (no result: OX1R antag-1, OX1R antag-2, CHO parental Ca)
CC(NC(=O)C(Cc1ccccc1)=NO)c1ccccc1 (centres undefined)	none (no result: OX1R antag-1, OX1R antag-2, CHO parental Ca)
CCCCN(CCCC)C(=S)N/N=C/c1c(C)[nH]n(-c2ccccc2)c1=O	none
COc1ccc(NC(=O)Cc2ccsc2)cc1S(=O)(=O)N1CCOCC1	none
COc1cc(/C=C/c2ccc3cccc(OC)c3n2)c(O)c([N+](=O)[O-])c1	none
CCn1c2ccccc2c2cc([N+](=O)[O-])ccc21	none
COc1ccc(NS(=O)(=O)c2ccc(Cl)c(NC(=O)c3cccnc3Cl)c2)cc1	none
CC1(C(=O)NC(=S)NNC(=O)c2ccncc2)CCCCC1	CHO-K1 Ca ag 27.9
CC(=O)N1CCc2c(sc(NC(=O)C3CCCN3S(=O)(=O)c3cccs3)c2C(N)=O)C1 (centres undefined)	OX1R antag-2 39
Cc1cccc(NC(=S)NC2CC3C=CC2C3)c1 (centres undefined)	none
CC(Sc1n[nH]c(N)n1)C(=O)Nc1cccc(S(=O)(=O)N2CCOCC2)c1 (centres undefined)	none
CCOc1ccc2nc(SCC(=O)NC3CCCCC3)[nH]c2c1	none
O=C(Nc1ccc2snnc2c1)N1CCSCC1	none
O=C(NCc1cccnc1)c1cccn2c(=O)c3sccc3nc12	OX1R antag-2 61.5
CCCC(C(=O)Nc1ccc(S(=O)(=O)N2CCOCC2)cc1)c1ccccc1 (centres undefined)	CHO-K1 Ca ag 19
CCCCC(CC)CN=C(N)NC(N)=NCCCCCCN=C(N)NC(N)=NCC(CC)CCCC (centres undefined)	OX1R antag-1 79, CHO parental Ca 84
Cc1ccc(C(=O)c2coc3c2C(=O)C(=O)c2ccccc2-3)cc1	OX1R antag-2 46.8
Cc1ccc(/C=N/N(C)S(=O)(=O)c2ccc(C)cc2)cc1	CHO parental Ca 51
O=C(C1CCC1)N1CCc2cc(S(=O)(=O)NCCN3CCN(c4ccccc4F)CC3)ccc21	CHO parental Ca 51
